Calls of active or inactive are those of the source. The calls are words filed in the database; no cut-off is given here.
Experiments:
[1] = biological target: T1, Prostaglandin E synthase (Homo sapiens) (UniProt O14684); experiment: Inhibition of mPGES-1 in human IL-1beta-stimulated A549 cell microsomes assessed as remaining activity measuring PGE2 formation from PGH2 at 10 uM after 15 mins by RP-HPLC analysis; settings: Microsome
T1 sequence (whole entry): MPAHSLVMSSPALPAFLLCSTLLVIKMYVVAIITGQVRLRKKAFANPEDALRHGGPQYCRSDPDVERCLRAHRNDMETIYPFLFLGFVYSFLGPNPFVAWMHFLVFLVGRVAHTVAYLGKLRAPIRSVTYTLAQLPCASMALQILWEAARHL
How it was run: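 Cell-free assay with microsomes from human A549 cells; PGE2 generation from 20 μM PGH2 substrate; compounds tested at 10 μM. Result given as % PGE2 formation remaining versus vehicle control; MK-886 reference; mean with SE, n = 3−5.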

[2] = biological target: T2, Prostaglandin G/H synthase 1 (Ovis aries) (UniProt P05979); experiment: Inhibition of ovine COX1 assessed as inhibition of 12-HHT formation preincubated at 10 uM for 5 mins before arachidonic acid addition by HPLC analysis
T2 sequence (whole entry): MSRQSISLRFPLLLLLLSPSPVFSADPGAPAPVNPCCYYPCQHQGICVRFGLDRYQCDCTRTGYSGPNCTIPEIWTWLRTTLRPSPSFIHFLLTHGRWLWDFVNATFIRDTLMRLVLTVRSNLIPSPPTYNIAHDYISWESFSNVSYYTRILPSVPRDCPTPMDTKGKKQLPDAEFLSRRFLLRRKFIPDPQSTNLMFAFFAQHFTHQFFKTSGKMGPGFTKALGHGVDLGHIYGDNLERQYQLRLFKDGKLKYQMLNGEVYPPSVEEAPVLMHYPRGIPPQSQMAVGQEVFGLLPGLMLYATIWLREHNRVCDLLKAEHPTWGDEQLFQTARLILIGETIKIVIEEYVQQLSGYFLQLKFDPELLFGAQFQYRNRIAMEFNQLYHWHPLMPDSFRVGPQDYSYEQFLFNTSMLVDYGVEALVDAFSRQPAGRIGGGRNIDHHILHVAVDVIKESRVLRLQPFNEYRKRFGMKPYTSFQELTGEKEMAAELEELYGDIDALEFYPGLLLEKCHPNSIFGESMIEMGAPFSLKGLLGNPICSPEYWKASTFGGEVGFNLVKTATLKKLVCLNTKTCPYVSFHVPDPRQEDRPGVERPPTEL

[3] = biological target: T3, Polyunsaturated fatty acid 5-lipoxygenase (Homo sapiens, UniProt P09917); experiment: Inhibition of 5-lipoxygenase in A23187-stimulated human neutrophils assessed as inhibition of enzyme product formation by RP-HPLC analysis
T3 sequence (P09917 whole entry): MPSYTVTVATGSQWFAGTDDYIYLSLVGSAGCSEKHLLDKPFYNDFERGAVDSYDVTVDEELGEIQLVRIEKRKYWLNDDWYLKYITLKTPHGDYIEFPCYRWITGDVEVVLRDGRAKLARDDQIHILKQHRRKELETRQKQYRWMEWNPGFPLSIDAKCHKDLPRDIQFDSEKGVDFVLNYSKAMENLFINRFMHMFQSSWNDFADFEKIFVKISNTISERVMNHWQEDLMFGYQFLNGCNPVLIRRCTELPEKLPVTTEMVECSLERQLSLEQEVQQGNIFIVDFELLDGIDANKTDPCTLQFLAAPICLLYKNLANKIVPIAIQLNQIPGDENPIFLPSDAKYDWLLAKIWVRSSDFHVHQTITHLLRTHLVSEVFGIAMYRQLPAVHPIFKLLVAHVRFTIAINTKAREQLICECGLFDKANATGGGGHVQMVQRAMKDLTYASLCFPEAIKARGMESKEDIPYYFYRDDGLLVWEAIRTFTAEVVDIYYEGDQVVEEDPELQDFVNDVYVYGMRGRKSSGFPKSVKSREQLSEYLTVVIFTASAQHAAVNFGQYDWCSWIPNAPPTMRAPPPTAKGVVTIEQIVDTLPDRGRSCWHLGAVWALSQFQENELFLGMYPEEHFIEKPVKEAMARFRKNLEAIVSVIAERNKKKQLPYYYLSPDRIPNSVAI
How it was run: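 Whole-cell assay in human neutrophils stimulated with A23187 plus 20 μM exogenous arachidonic acid as substrate; BWA4C as reference inhibitor. IC50 calculated for selected compounds; mean with SE, n = 3−5.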

Prostaglandin E synthase = biological target: T4, Prostaglandin E synthase (Homo sapiens, UniProt O14684); experiment: Inhibition of mPGES-1 in human IL-1beta-stimulated A549 cell microsomes assessed as inhibition of PGE2 formation from PGH2 after 15 mins by RP-HPLC analysis; set-up: species or system Microsome
T4 sequence (O14684 whole entry): T1 sequence (whole entry)

[4] = biological target: T5, Polyunsaturated fatty acid 5-lipoxygenase (Homo sapiens) (UniProt P09917); experiment: Inhibition of 5-lipoxygenase in A23187-stimulated human neutrophils assessed as remaining activity measuring enzyme product formation at 10 uM by RP-HPLC analysis relative to vehicle-treated control
T5 sequence (whole entry): T3 sequence (P09917 whole entry)
How it was run: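 Human neutrophils (whole cells) stimulated with A23187 and 20 μM exogenous arachidonic acid; test compounds at 10 μM. Activity expressed as % remaining versus vehicle control; BWA4C as reference inhibitor; mean with SE, n = 3−5.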

[5] = biological target: T2, Prostaglandin G/H synthase 1 (Ovis aries); experiment: Inhibition of ovine COX1 assessed as inhibition of 12-HHT formation measuring remaining activity preincubated at 10 uM for 5 mins before arachidonic acid addition by HPLC analysis
How it was run: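 Isolated ovine COX-1 in a cell-free assay, 5 μM arachidonic acid as substrate; compounds at fixed 10 μM. 12-HHT formation expressed as % activity versus vehicle control; mean with SE, n = 3.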

Row | SMILES | Activity [1] [%] | inhibition [2] | IC50 [3] | IC50 ([3]; read-out: IC50) [nM] | IC50 (Prostaglandin E synthase; read-out: IC50) [nM] | Activity [4] [%] | Activity [5] [%] | IC50 (Prostaglandin E synthase; a549)
1 | COc1ccc2cc(C(C)C(=O)NS(=O)(=O)c3ccc(C)cc3)ccc2c1 (stereo not drawn) | 72.8 | inactive | Not Active | – | – | – | – | –
2 | Cc1c(CC(=O)NS(=O)(=O)c2ccc(Cl)cc2)c2cc(C#Cc3ccccc3)ccc2n1Cc1ccc(Cl)cc1 | – | inactive | – | 2000 | 1800 | – | – | –
3 | CS(=O)(=O)NC(=O)Cc1cn(-c2ccccc2)nc1-c1ccc(Cl)cc1 | 98 | inactive | – | – | – | 72.1 | – | –
4 | O=C(Cc1cn(-c2ccccc2)nc1-c1ccc(C#Cc2ccccc2)cc1)NS(=O)(=O)c1ccc(Cl)cc1 | – | inactive | – | 1600 | 200 | – | – | –
5 | O=C(O)Cc1cn(-c2ccccc2)nc1-c1ccc(C#Cc2ccccc2)cc1 | – | inactive | – | 5000 | 400 | – | – | –
6 | Cc1ccc(S(=O)(=O)NC(=O)Cc2c(C)n(Cc3ccc(Cl)cc3)c3ccc(Br)cc23)cc1 | – | inactive | – | 1700 | 1750 | – | – | –
7 | CC(C)Cc1ccc(C(C)C(=O)NS(C)(=O)=O)cc1 (stereo not drawn) | 67.9 | inactive | – | – | – | 91.2 | – | –
8 | Cc1ccc(S(=O)(=O)NC(=O)Cc2cn(-c3ccccc3)nc2-c2ccc(-c3ccccc3)cc2)cc1 | – | inactive | – | 3500 | 1700 | – | 99.1 | –
9 | O=C(O)Cc1cn(-c2ccccc2)nc1-c1ccc(C#Cc2cccc(Cl)c2)cc1 | – | inactive | – | 3900 | 180 | – | – | –
10 | CC(C(=O)O)c1cccc(C(=O)c2ccccc2)c1 (stereo not drawn) [KETOPROFEN] | – | – | Not Active | – | – | – | – | –
11 | O=C(Cc1cn(-c2ccccc2)nc1-c1ccc(Cl)cc1)NS(=O)(=O)c1ccc(Cl)cc1 | – | inactive | – | 2900 | 2300 | – | – | –
12 | O=C(O)Cc1cn(-c2ccccc2)nc1-c1ccc(Cl)cc1 [LONAZOLAC CALCIUM] | – | – | – | – | 45000 | 59.7 | – | –
13 | O=C(O)Cc1cn(-c2ccccc2)nc1-c1ccc(C#Cc2ccc(Cl)cc2)cc1 | – | inactive | – | 3700 | 160 | – | 77.8 | –
14 | Cc1c(CC(=O)O)c2cc(C#Cc3ccccc3)ccc2n1Cc1ccc(Cl)cc1 | – | inactive | – | 900 | 2500 | – | – | –
15 | Cc1ccc(S(=O)(=O)NC(=O)C(C)c2cccc(C(=O)c3ccccc3)c2)cc1 (stereo not drawn) | 76.3 | inactive | – | – | – | 78.9 | – | –
16 | COc1ccc2cc([C@H](C)C(=O)O)ccc2c1 [NAPROXEN] | – | – | Not Active | – | – | – | – | Not Active
17 | CC(C(=O)NS(C)(=O)=O)c1cccc(C(=O)c2ccccc2)c1 (stereo not drawn) | 78.6 | inactive | – | – | – | 90.7 | – | –
18 | COc1ccc2c(c1)c(CC(=O)NS(C)(=O)=O)c(C)n2C(=O)c1ccc(Cl)cc1 | 73.6 | inactive | – | – | – | 64.9 | – | –
19 | Cc1ccc(S(=O)(=O)NC(=O)C(C)c2ccc(CC(C)C)cc2)cc1 (stereo not drawn) | 78.6 | inactive | – | – | – | 67.7 | – | –
20 | COc1ccc2cc(C(C)C(=O)NS(C)(=O)=O)ccc2c1 (stereo not drawn) | 92.5 | inactive | Not Active | – | – | – | – | –
21 | COc1ccc2c(c1)c(C(=O)NCc1ccc(S(C)(=O)=O)cc1)c(C)n2C(=O)c1ccc(Cl)cc1 | 68.7 | inactive | – | – | – | – | – | –
22 | COc1ccc2c(c1)c(CC(=O)O)c(C)n2C(=O)c1ccc(Cl)cc1 [INDOMETHACIN] | – | – | Not Active | – | 40600 | – | 23.3 | –
23 | COc1ccc2c(c1)c(CC(=O)NS(=O)(=O)c1ccc(C)cc1)c(C)n2C(=O)c1ccc(Cl)cc1 | – | inactive | – | 2900 | 6400 | – | 89.4 | –
24 | O=C(Cc1cn(-c2ccccc2)nc1-c1ccc(C#Cc2ccc(Cl)cc2)cc1)NS(=O)(=O)c1ccc(Cl)cc1 | – | inactive | – | 4700 | 350 | – | 70.1 | –
25 | O=C(Cc1cn(-c2ccccc2)nc1-c1ccc(C#Cc2cccc(Cl)c2)cc1)NS(=O)(=O)c1ccc(Cl)cc1 | – | inactive | – | 2300 | 800 | – | – | –
26 | Cc1ccc(S(=O)(=O)NC(=O)Cc2cn(-c3ccccc3)nc2-c2ccc(Cl)cc2)cc1 | – | inactive | – | 2500 | 3400 | – | – | –
27 | CC(C)Cc1ccc(C(C)C(=O)O)cc1 (stereo not drawn) [IBUPROFEN] | 81.2 | – | Not Active | – | – | – | – | –
28 | Cc1ccc(S(=O)(=O)NC(=O)Cc2c(C)n(Cc3ccc(Cl)cc3)c3ccc(C#Cc4ccccc4)cc23)cc1 | – | inactive | – | 1500 | 2800 | – | 83.1 | –
29 | CCOC(=O)Cc1c(C)n(Cc2ccc(Cl)cc2)c2ccc(C#Cc3ccccc3)cc12 | 86.1 | inactive | – | – | – | – | – | –
30 | O=C(Cc1cn(-c2ccccc2)nc1-c1ccc(Cl)cc1)NS(=O)(=O)c1ccccc1 | – | inactive | – | 6800 | 5900 | – | – | –
